In general, ILS refers to how much longer treated animals lived than controls.

Data set [1] has as its system Mus musculus. Description: In vivo evaluation for the antitumor activity on L1210 leukemia cells at the dose 2.5 mg/kg administered intraperitoneally 1 day after 10 e5 L1210 leukemia cells and increase in life span. The settings on record: L1210, ip, 24 h, route intraperitoneal. Format: functional.
The subject of data set [2] is Nucleic Acid. Description: Apparent association constant towards DNA at concentration of 10e-7/M. As to conditions: Bos taurus. Type of data set: nucleic-acid assay. The procedure, abridged: (§1)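 Association constants for DNA binding were derived from absorption changes of calf thymus DNA at 6 × 10^-7 M, expressed as mononucleotide concentration. The buffer was 50 mM Tris-HCl, pH 7.4, with 0.1 M NaCl.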

For data set [3], the system named is Mus musculus. Description: In vivo antitumor activity on L1210 leukemia cells at the dose 2.5 mg/kg administered intraperitoneally 1 day after 10 e5 L1210 leukemia cells and range of deaths. Type of data set: functional. The settings on record: route intraperitoneal.
Data set [4] has as its system Mus musculus. Description: In Vivo antitumor activity on grafted tumor friend cells at the dose 2.5 mg/kg and decrease in intravenous 10 e 6 cells and median survival time. Type of data set: functional. In outline:
(§2)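 Friend tumor cells, 10^6, injected iv into syngeneic mice. Mice randomized in groups of 16. Drug dissolved in acidified saline (equimolar acetic acid) and given as a single iv dose 3 days after inoculation. Median survival time recorded. %ILS = (treated median survival − control median survival)/control median survival × 100.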

The test system of data set [5] is Mus musculus. Description: In vivo acute toxicity (nonlethal dose) against mice by intravenous administration. Type of data set: organism-based. In outline:
(§3)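 Mice (ICFW, C3H or B6D2 F1; 6-8 weeks; 22-24 g) in five groups of six. Drug dissolved in acidified saline (equimolar acetic acid) and given as a single ip or iv dose of 2, 5, 10, 25 or 50 mg/kg. Mortality observed over 30 days to set the lethal dose (LD100) and the highest nonlethal dose (LD0).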

Data set [6] concerns Friend leukemia cells (Mus musculus). Briefly: In vitro concentration required for growth inhibition of murine Friend leukemia cell. The settings on record: read-out: ID50 (the source's name).
Data set [7] has as its system Mus musculus. Briefly: In vivo acute toxicity (lethal dose) against mice by intravenous administration. Type of data set: organism-based. In outline:
as §3

In data set [8] the test system is Mus musculus. Description: In vivo acute toxicity (nonlethal dose) against mice by intraperitoneal administration. The settings on record: ip. Type of data set: organism-based. The procedure, abridged:
as §3

The subject of data set [9] is Nucleic Acid. Briefly: B app constant towards DNA. Format: nucleic-acid assay. As to conditions: Bos taurus. In outline: as §1
Data set [10] has as its system Mus musculus. Description: In vivo acute toxicity (lethal dose) against mice by intraperitoneal administration. Format: organism-based. As to conditions: ip. The procedure, abridged: as §3
The subject of data set [11] is Mus musculus. Description: In Vivo evaluation for the antitumor activity on grafted tumor friend cells at the dose 2.5 mg/kg and Increase in the life span. Format: functional. In outline: as §2
Data set [12] relates to Mus musculus. Briefly: In vivo evaluation for the antitumor activity on L1210 leukemia cells at the dose 2.5 mg/kg administered intraperitoneally 1 day after 10 e5 L1210 leukemia cells and Mean survival time. Type of data set: functional. As to conditions: route intraperitoneal.

In the case of `CCN(CC)CCCNc1nccc2c(C)c3[nH]c4ccc(O)cc4c3c(C)c12`, the ILS at 2.5 mg/kg in data set [1] was 57.1%; in [11] it was 34.1%. In data set [2], the K app was 2e+07 M⁻¹. The Range of deaths in data set [3] stood at 19 days. The MST in data set [4] was determined as 11.4 days; in [12] it was 16.4 days. Moreover, the LD0 in data set [5] amounted to 2 mg/kg; in data set [8], 2.5 mg/kg. Besides, in data set [6], the IC50 was 30 nM. Besides, the LD100 in [7] and in [10] was 7 mg/kg each time. The Bapp in [9] came out at 0.16.
